This note sets out measurements from ChEMBL document CHEMBL4270536, “Preparation, characterisation and biological evaluation of new N-phenyl amidobenzenesulfonates and N-phenyl ureidobenzenesulfonates inducing DNA double-strand breaks. Part 3. Modulation of ring A” (Eur J Med Chem, 2018).

Activity calls are given as the source filed them. No cut-off for these calls is given here.

The subject of one experiment is HT-1080. Kind of experiment: Antiproliferative activity against human HT1080 cells after 48 hrs by SRB assay. The note with it: HT-1080, 48 h. It counts as functional, cell-based. The gist of the method: (§1)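 Cells grown in DMEM with 5% FBS at 37 C; seeded per well at 2.5 x 10^3 (HT-1080), 4.0 x 10^3 (HT-29), 3.0 x 10^3 (M21) or 2.5 x 10^3 (MCF7). Drugs from 40 mM DMSO stock, serial dilutions, final 100 µM to 78 nM, DMSO <0.5%.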
Background: In SRB staining, fixed cells bind dye roughly in proportion to their protein.

For another experiment, the system named is MCF7. Kind of experiment: Antiproliferative activity against human MCF7 cells after 48 hrs by SRB assay. The note with it: MCF7, 48 h. It counts as functional, cell-based. The gist of the method:
as §1

The test system of experiment [1] is M21. Put plainly: Cell cycle arrest in human M21 cells assessed as accumulation at sub-G1 phase at 1.8 uM after 24 hrs by DAPI staining based flow cytometry relative to control. It counts as functional. An outline of the steps: (§2)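 Flow cytometry in M21 cells seeded in six-well plates, allowed 24 h, then exposed 24 h to drug (2- or 5-fold IC50); DMSO 0.5% control. Trypsinized, PBS-washed, fixed in ice-cold EtOH, stained with 2 mg/mL DAPI in PBS; sub-G1, G0/G1, S and G2/M fractions measured on LSR II cytometer.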
(In general: Flow cytometry measures light scatter and fluorescence of single cells or particles in a stream.)

Experiment [2] has as its system M21. Kind of experiment: Cell cycle arrest in human M21 cells assessed as accumulation at G0/G1 phase at 1.8 uM after 24 hrs by DAPI staining based flow cytometry relative to control. It counts as functional. The gist of the method: as §2
The test system of experiment [3] is M21. Put plainly: Cell cycle arrest in human M21 cells assessed as accumulation at S phase at 1.8 uM after 24 hrs by DAPI staining based flow cytometry relative to control. It counts as functional. An outline of the steps:
as §2

Experiment [4] relates to M21. Kind of experiment: Cell cycle arrest in human M21 cells assessed as accumulation at G2/M phase at 1.8 uM after 24 hrs by DAPI staining based flow cytometry relative to control. It counts as functional. The gist of the method: as §2
For a further experiment, the system named is HT-29. Put plainly: Antiproliferative activity against human HT-29 cells after 48 hrs by SRB assay. It counts as functional, cell-based. The note with it: HT-29, 48 h. The gist of the method:
as §1

Experiment [5] deals with M21. Put plainly: Antiproliferative activity against human M21 cells after 48 hrs by SRB assay. It counts as functional, cell-based. The note with it: M21, 48 h. An outline of the steps:
as §1

Experiment [6] deals with M21. Put plainly: Induction of DNA damage in human M21 cells assessed as increase in gammaH2Ax level at 5 times IC50 after 24 hrs by immunofluorescence based epifluorescence microscopy. It counts as functional, cell-based. An outline of the steps:
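M21 cells (1 x 10^5) on fibronectin-coated (5 µg/mL, 1 h, 37 C) cover slides, 24 h attachment, then drug for 24 h; DMSO 0.25% in medium as control. Fixed with 3.7% formaldehyde, permeabilized with 0.1% saponin/3% BSA, mouse anti-H2AX pS139 (1:8000), DAPI nuclear stain; γH2AX foci imaged by epifluorescence microscopy.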

Experiment [7] can be described thus: Alkylating activity at DNA (unknown origin) after 90 mins by colorimetric NBP assay. It counts as functional. An outline of the steps: (§3)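 NBP alkylation kinetics (Bardos colorimetric method): 400 nmol drug in 1 mL ethanol mixed with 1 mL NBP (10% v/v in 95% ethanol), 1 mL 50 mM acetate buffer pH 4.3 and 1 mL ethanol, kept on ice, then heated at 80 C in shaking water bath; stopped on ice 5 min after 0, 30, 60, 90 min. Rate constant from linear regression of absorbance curve; chlorambucil as positive control.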

A short description of experiment [8]: Alkylating activity at DNA (unknown origin) after 90 mins by colorimetric NBP assay relative to chlorambucil. It counts as functional. An outline of the steps:
as §3

In experiment [9] the test system is M21. Kind of experiment: Cell cycle arrest in human M21 cells assessed as accumulation at S phase at 2 times IC50 after 24 hrs by DAPI staining based flow cytometry relative to control.
The subject of experiment [10] is M21. Put plainly: Cell cycle arrest in human M21 cells assessed as accumulation at G2/M phase at 2 times IC50 after 24 hrs by DAPI staining based flow cytometry relative to control.
Experiment [11] has as its system M21. Kind of experiment: Cell cycle arrest in human M21 cells assessed as accumulation at G0/G1 phase at 2 times IC50 after 24 hrs by DAPI staining based flow cytometry relative to control.
For experiment [12], the system named is M21. Put plainly: Cell cycle arrest in human M21 cells assessed as accumulation at sub-G1 phase at 2 times IC50 after 24 hrs by DAPI staining based flow cytometry relative to control.

Consider `CC[C@@]1(O)C(=O)OCc2c1cc1n(c2=O)Cc2cc3c(CN(C)C)c(O)ccc3nc2-1` [TOPOTECAN], for which the IC50 with HT-1080 is 500 nM; with MCF7, 200 nM. Besides, the Activity in the experiment with M21 [1] was 0.1%; with M21 [2], 45.2%; with M21 [3], 31.9%; in the experiment on M21 [4], 22.8%.
Consider `CCNC(=O)Nc1ccc(S(=O)(=O)Oc2ccccc2C(C)C)cc1`, for which the IC50 in the experiment with HT-1080 came out at 250 nM; in the experiment on HT-29, 1100 nM; in the experiment with M21 [5], 4700 nM; in the experiment with MCF7 it was 10000 nM. In addition, the outcome with M21 [6] was Active. In [7], this compound yielded a K of 0.37 ×10⁻³ /s. Further, in experiment [8], the fold change (FC) was determined as 14. Moreover, the Activity in the experiment on M21 [9] is 31.5%; in the experiment with M21 [10], 8.9%; with M21 [11], 58.8%; with M21 [12] it was 0.8%.

As usually defined, the IC50 is the concentration that inhibits the measured activity by half. Read a low IC50 as greater potency in that assay.
